From ChEMBL document CHEMBL2057080, “Synthesis, biological evaluation, and structure-activity relationships of a novel class of apurinic/apyrimidinic endonuclease 1 inhibitors” (J Med Chem, 2012)
pIC50: −log10 of the molar value. ≈ marks a conversion by molar mass, not a printed value. Calls of active or inactive are those of the source. The rule behind the calls is not given here.

How the values were obtained:
[1] = biological target: T1, DNA repair nuclease/redox regulator APEX1 (Homo sapiens, UniProt P27695); assay: Inhibition of human APE1 expressed in Escherichia coli rosetta using fluorescein-dabcyl-containing oligonucleotide as substrate after 5 mins by fluorescence spectrophotometry
[2] = biological target: T1, DNA repair nuclease/redox regulator APEX1; assay: Inhibition of human recombinant APE1 after 15 mins by fluorescence based HTS assay
Method in brief: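 APE1 inhibition was measured in the fluorescence-based qHTS format at up to 57 µM. IC50 is the average of three separate experiments.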

Brain [3] = assay: Half life in CD1 mouse brain at 30 mg/kg, ip; type: ADME, organism-based; design: dose 30 mg/kg, route intraperitoneal; conditions: in vivo
Method in brief: (§1)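 Male CD1 mice, 6–8 weeks old, n = 3, were given 30 mg/kg IP in 50% PEG 200 or PEG 400 plus 10% Cremophor EL in saline. Cardiac-puncture blood was taken at 0.25, 0.5, 1, 2, 4, 8, 12 and 24 h, with heparin plasma. Brain values were multiplied by 5, and LC/MS/MS was used. The brain/plasma ratio is the average over the 8 time points.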

HeLa [4] = assay: Potentiation of methyl methanesulfonate cytotoxic activity against human HeLa cells assessed as decrease in cell viability at 1 to 2 uM incubated for 8 hrs measured after 56 hrs post compound wash-out by Hoechst 33342 staining-based assay; type: functional
Plasma [5] = assay: Tmax in CD1 mouse plasma at 30 mg/kg, ip; type: ADME, organism-based; design: dose 30 mg/kg, route intraperitoneal; conditions: in vivo; method in brief: as §1
[6] = biological target: T1, DNA repair nuclease/redox regulator APEX1; assay: Inhibition of APE1 in human HeLa whole cell extract using […]-5'-AP-DNA as substrate assessed as activity remaining at 100 uM incubated for 15 mins prior to substrate addition measured after 5 mins by PAGE analysis relative to control
Method in brief: (§2)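 HeLa whole cell extract (300 ng; KCl-extracted hypotonic lysate) was preincubated with inhibitor for 15 min at room temperature, at 100 µM or at 0–100 µM. Then 0.5 pmol 32P AP-DNA was added for 5 min at 37 °C. Samples were run on denaturing PAGE, and incision is reported relative to the no-inhibitor control, from three independent measurements.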

[7] = biological target: T1, DNA repair nuclease/redox regulator APEX1; assay: Inhibition of APE1 in human HeLa cells assessed as accumulation of genomic AP sites at 7.5 uM after 24 hrs by aldehyde reactive probe-based assay relative to control; type: cell-based
Method in brief: (§3)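 HeLa cells at 80% confluency were treated for 24 h at 37 °C with DMSO, 275 µM MMS, or 7.5 µM inhibitor, alone or combined with MMS. Genomic DNA (100 ng/µL) was labelled with Aldehyde Reactive Probe and AP sites were quantified, in triplicate. Significance was tested by Student's t test.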

Mus musculus = assay: Toxicity in CD1 mouse assessed as adverse effect at 30 mg/kg, ip after 24 hrs; type: organism-based; design: dose 30 mg/kg, route intraperitoneal; conditions: in vivo
Method in brief: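 Male CD1 mice, 6–8 weeks old, were given 30 mg/kg IP in PEG/Cremophor EL saline vehicle.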

[8] = biological target: T1, DNA repair nuclease/redox regulator APEX1; assay: Competitive inhibition of recombinant APE1 using […]-5'-AP-DNA as substrate assessed as decrease in APE1-DNA complex formation incubated for 10 mins prior to substrate addition measured after 5 mins by electrophoretic mobility shift assay
Method in brief: (§4)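 APE1 (~28 nM) was preincubated without inhibitor (1% DMSO) or with 1, 3, 10, 30 or 100 µM inhibitor for 10 min on ice. Then 100 fmol (10 nM) 32P AP-DNA was added for 5 min on ice. Complexes were resolved on an 8% native gel and quantified by phosphorimager relative to control, in three independent replicates.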

[9] = Chemical stability of the compound in PBS at pH 7.4 assessed as compound remaining after 48 hrs; type: physicochemical; conditions: buffer, pH 7.4, 48 h
Method in brief: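 The compound was held in PBS pH 7.4 and the percent remaining was measured after 48 h. Done by a contract lab, and values are the average of two experiments.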

[10] = biological target: T1, DNA repair nuclease/redox regulator APEX1; assay: Competitive inhibition of recombinant APE1 using […]-5'-AP-DNA as substrate assessed as decrease in APE1-DNA complex formation at 10 to 100 uM preincubated with substrate for 15 mins prior to enzyme addition measured after 5 mins by electrophoretic mobility shift assay
Plasma [11] = assay: Cmax in CD1 mouse plasma at 30 mg/kg, ip; type: ADME, organism-based; design: dose 30 mg/kg, route intraperitoneal; conditions: in vivo; method in brief: as §1
CYP2D6 = CYP2D6 (Homo sapiens, UniProt P10635); assay: Inhibition of CYP2D6 at 10 uM; type: ADME
Plasma [12] = assay: Half life in mouse plasma; type: ADME, cell-free
Method in brief: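 Stability in mouse plasma reported as T1/2. Done by a contract lab, and values are the average of two experiments.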

Plasma [13] = assay: Half life in CD1 mouse plasma at 30 mg/kg, ip; type: ADME, organism-based; design: dose 30 mg/kg, route intraperitoneal; conditions: in vivo; method in brief: as §1
Brain [14] = assay: Tmax in CD1 mouse brain at 30 mg/kg, ip; type: ADME, organism-based; design: dose 30 mg/kg, route intraperitoneal; conditions: in vivo; method in brief: as §1
CYP3A4 = CYP3A4 (Homo sapiens, UniProt P08684); assay: Inhibition of CYP3A4 at 10 uM; type: ADME
HeLa [15] = assay: Cytotoxicity against human HeLa cells at 15 uM after 24 hrs by CellTiterGlo assay; type: functional
Method in brief: (§5)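 HeLa cells were seeded at 6K per well in DMEM/10% FBS and attached overnight. The medium was replaced with compound (5–30 µM) with or without MMS (0.4 mM) or TMZ (1 mM), followed by 24 h at 37 °C. Viability was read with CellTiter-Glo luminescence relative to DMSO, in duplicate. Combination values were normalized to the alkylating agent alone.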

[16] = biological target: T1, DNA repair nuclease/redox regulator APEX1; assay: Competitive inhibition of recombinant APE1 using […]-5'-AP-DNA as substrate incubated for 15 mins prior to substrate addition measured after 5 mins by Lineweaver-Burk plot analysis
Method in brief: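 APE1 (~28 pM) was incubated with 0, 5, 10 or 20 µM inhibitor for 15 min at room temperature. 32P AP-DNA was added at 5–100 nM, followed by 5 min at 37 °C and denaturing PAGE. Velocities were measured, and KM and kcat came from Lineweaver–Burk plots.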

[17] = Aqueous kinetic solubility of the compound in PBS at pH 7.4; type: physicochemical; conditions: read-out: Kinetic_solubility
HeLa [18] = assay: Potentiation of temozolomide cytotoxic activity against human HeLa cells assessed as decrease in cell viability at 5 to 10 uM after 24 hrs by CellTiterGlo assay; type: functional, cell-based; method in brief: as §5
[19] = biological target: T1, DNA repair nuclease/redox regulator APEX1; assay: Inhibition of recombinant APE1 using […]-5'-AP-DNA as substrate incubated for 15 mins prior to substrate addition measured after 5 mins by PAGE analysis
Brain [20] = assay: Cmax in CD1 mouse brain at 30 mg/kg, ip; type: ADME, organism-based; design: dose 30 mg/kg, route intraperitoneal; conditions: in vivo; method in brief: as §1
HeLa [21] = assay: Potentiation of methyl methanesulfonate cytotoxic activity against human HeLa cells assessed as decrease in cell viability at 5 to 10 uM after 24 hrs by CellTiterGlo assay; type: functional, cell-based; method in brief: as §5
HeLa [22] = assay: Potentiation of temozolomide cytotoxic activity against human HeLa cells assessed as decrease in cell viability at 1 to 2 uM incubated for 8 hrs measured after 56 hrs post compound wash-out by Hoechst 33342 staining-based assay; type: functional
[23] = biological target: T1, DNA repair nuclease/redox regulator APEX1; assay: Inhibition of APE1 activity in human HeLa cells assessed as fold increase in genomic AP site accumulation after 24 hrs by aldehyde reactive probe-based assay in presence of methyl methanesulfonate; type: cell-based; method in brief: as §3
[24] = biological target: T1, DNA repair nuclease/redox regulator APEX1; assay: Competitive inhibition of recombinant APE1 using […]-5'-AP-DNA as substrate assessed as decrease in APE1-DNA complex formation at 30 uM incubated for 10 mins prior to substrate addition measured after 5 mins by electrophoretic mobility shift assay; method in brief: as §4
Liver = assay: Half life in mouse liver microsomes; type: ADME, Microsome
Method in brief: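 Stability in mouse liver microsomes reported as T1/2. Done by a contract lab, and values are the average of two experiments.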

[25] = biological target: T1, DNA repair nuclease/redox regulator APEX1; assay: Inhibition of APE1 in human HeLa whole cell extract using […]-5'-AP-DNA as substrate at 10 uM incubated for 15 mins prior to substrate addition measured after 5 mins by PAGE analysis; method in brief: as §2
HeLa [26] = assay: Potentiation of methyl methanesulfonate cytotoxic activity against human HeLa cells assessed as decrease in cell viability at 10 to 15 uM after 24 hrs by CellTiterGlo assay; type: functional, cell-based; method in brief: as §5
HeLa [27] = assay: Potentiation of temozolomide cytotoxic activity against human HeLa cells assessed as decrease in cell viability at 2.5 to 5 uM incubated for 8 hrs measured after 56 hrs post compound wash-out by Hoechst 33342 staining-based assay; type: functional
HeLa [28] = assay: Potentiation of methyl methanesulfonate cytotoxic activity against human HeLa cells assessed as decrease in cell viability at 2.5 to 5 uM incubated for 8 hrs measured after 56 hrs post compound wash-out by Hoechst 33342 staining-based assay; type: functional
HeLa [29] = assay: Cytotoxicity against human HeLa cells at 30 uM after 24 hrs by CellTiterGlo assay; type: functional; method in brief: as §5
HeLa [30] = assay: Potentiation of temozolomide cytotoxic activity against human HeLa cells assessed as decrease in cell viability at 10 to 15 uM after 24 hrs by CellTiterGlo assay; type: functional, cell-based; method in brief: as §5

T1 sequence (P27695 whole entry): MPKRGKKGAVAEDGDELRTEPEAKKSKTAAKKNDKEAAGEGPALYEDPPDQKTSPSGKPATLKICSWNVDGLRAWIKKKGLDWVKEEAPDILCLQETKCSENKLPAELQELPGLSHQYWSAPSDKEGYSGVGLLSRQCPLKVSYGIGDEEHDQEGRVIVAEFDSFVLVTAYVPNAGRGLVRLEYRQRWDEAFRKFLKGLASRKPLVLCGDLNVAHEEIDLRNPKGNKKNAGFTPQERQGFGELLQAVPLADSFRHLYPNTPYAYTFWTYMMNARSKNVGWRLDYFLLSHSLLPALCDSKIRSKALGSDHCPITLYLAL
Sequence of CYP2D6 (P10635 whole entry): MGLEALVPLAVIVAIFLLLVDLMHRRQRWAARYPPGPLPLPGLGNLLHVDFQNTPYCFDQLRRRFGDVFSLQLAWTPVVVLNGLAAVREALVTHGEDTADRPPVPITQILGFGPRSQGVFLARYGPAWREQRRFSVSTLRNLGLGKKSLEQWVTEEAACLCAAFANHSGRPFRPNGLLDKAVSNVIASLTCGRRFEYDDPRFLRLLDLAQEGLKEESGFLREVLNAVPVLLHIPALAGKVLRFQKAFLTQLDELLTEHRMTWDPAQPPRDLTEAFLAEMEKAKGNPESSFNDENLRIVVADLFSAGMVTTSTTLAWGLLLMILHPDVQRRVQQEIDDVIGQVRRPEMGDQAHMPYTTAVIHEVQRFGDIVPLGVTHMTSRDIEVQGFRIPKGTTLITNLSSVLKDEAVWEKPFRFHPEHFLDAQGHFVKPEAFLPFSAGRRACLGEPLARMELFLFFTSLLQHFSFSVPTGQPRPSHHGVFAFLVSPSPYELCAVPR
Sequence of CYP3A4 (P08684 whole entry): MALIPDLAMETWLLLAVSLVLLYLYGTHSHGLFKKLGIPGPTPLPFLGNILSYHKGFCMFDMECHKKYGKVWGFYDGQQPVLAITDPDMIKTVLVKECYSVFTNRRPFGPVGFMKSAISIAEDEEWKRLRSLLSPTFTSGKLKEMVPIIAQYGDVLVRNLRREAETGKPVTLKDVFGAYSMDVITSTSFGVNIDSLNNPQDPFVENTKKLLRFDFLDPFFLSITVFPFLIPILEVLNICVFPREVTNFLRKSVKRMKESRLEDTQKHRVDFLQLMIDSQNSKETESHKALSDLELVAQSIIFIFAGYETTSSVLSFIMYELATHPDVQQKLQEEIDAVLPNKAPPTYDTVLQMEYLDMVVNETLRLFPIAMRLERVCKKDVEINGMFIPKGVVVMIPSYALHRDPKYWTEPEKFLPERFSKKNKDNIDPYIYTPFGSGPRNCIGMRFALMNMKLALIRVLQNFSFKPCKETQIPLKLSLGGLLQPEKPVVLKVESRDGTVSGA

Cc1cc(C)c2c(N)c3cccc(C)c3nc2n1
pIC50 [1]: 4.49 | pIC50 [2]: 4.49

CC(=O)Nc1sc2c(c1-c1nc3ccccc3s1)CCN(C(C)C)C2
t1/2 (Brain [3]): 1 h | Activity (HeLa [4]): Active | Tmax (Plasma [5]): 0.25 h | Activity [6]: 0.6% | inhibition [7]: Active | Activity (Mus musculus): Non-toxic | inhibition [8]: Dose-dependent effect | Stability [9]: 100% | inhibition [10]: Active | Cmax (Plasma [11]): 16 µM | inhibition at 10 µM (CYP2D6): 0% | t1/2 (Plasma [12]): > 4.17 h | t1/2 (Plasma [13]): 2.1 h | Tmax (Brain [14]): 0.25 h | inhibition at 10 µM (CYP3A4): 53% | Activity (HeLa [15]): 50% | inhibition [16]: Active | solubility kinetic [17]: 20.4 µM (≈ 7.58 µg/mL) | Activity (HeLa [18]): Active | pIC50 [19]: 4.92 | Cmax (Brain [20]): 217 µM | Activity (HeLa [21]): Active | Activity (HeLa [22]): Active | fold change (FC) [23]: 3 | inhibition [24]: Active | t1/2 (Liver): 1.33 h | pIC50 [2]: 5.70

CC(=O)Nc1sc2c(c1-c1nc3ccccc3s1)CNC2
t1/2 (Brain [3]): 2.5 h | Tmax (Plasma [5]): 0.25 h | Activity [6]: 0.1% | inhibition [7]: Active | Activity (Mus musculus): Non-toxic | inhibition [8]: Dose-dependent effect | Stability [9]: 100% | inhibition [10]: Active | Cmax (Plasma [11]): 36 µM | inhibition at 10 µM (CYP2D6): 39% | t1/2 (Plasma [12]): 3.55 h | t1/2 (Plasma [13]): 5 h | Tmax (Brain [14]): 0.25 h | inhibition at 10 µM (CYP3A4): 50% | inhibition [25]: Active | inhibition [16]: Active | Activity (HeLa [26]): Active | solubility kinetic [17]: 51.6 µM (≈ 16.3 µg/mL) | Activity (HeLa [27]): Active | Cmax (Brain [20]): 92 µM | fold change (FC) [23]: 3 | Activity (HeLa [28]): Active | inhibition [24]: Active | t1/2 (Liver): 0.13 h | Activity (HeLa [29]): 50% | pIC50 [2]: 5.48 | Activity (HeLa [30]): Active
